We go through 39 compounds from ChEMBL document CHEMBL1121879, “In vitro activity of 2-alkyl-3-hydroxy-1,4-naphthoquinones against Theileria parva” (1981).

Values after ≈ are worked out from the molar mass of the structure shown.

The test system of this assay is Theileria parva. The assay is described as follows: In vitro concentration required to reduce the proportion of schizont infected cells in the culture to 50% of that of untreated control in the 48 hr incubation period. The class given is functional. The settings on record: read-out: ED50 (the source's name). In short, it runs like this: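 T. parva-infected cell cultures were exposed to fourfold serial dilutions of each drug for 48 h, and the proportion of schizont-infected cells was compared with untreated controls. ED50 was expressed in mg/L, with at least two tests per compound.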
For `O=C1C(=O)c2ccccc2C(O)=C1NC(=O)C1CCCCC1`, the EC50 was over 10 µg/mL.

`CCCCCCCCCCCCCCCCCC1=C(O)C(=O)c2ccccc2C1=O`: the EC50 amounted to 0.01 µg/mL (≈ 0.0242 µM).

For the compound `O=C1C(=O)c2ccccc2C(O)=C1CCCCC1CCCCC1`, the EC50 is 0.06 µg/mL (≈ 0.192 µM).

On to `O=C1C(=O)c2ccccc2C(O)=C1CCC1CCCCC1`, for which the EC50 was found to be 0.08 µg/mL (≈ 0.281 µM).

Turning to `NC1=C(CC2CCCCC2)C(=O)c2ccccc2C1=O`, the EC50 was over 10 µg/mL.

Regarding `O=C1C(Cl)=C(CC2CCCCC2)C(=O)c2ccccc21`, the EC50 is over 10 µg/mL.

Consider `O=C1C(=O)c2ccccc2C(O)=C1C1CC2CCC1C2` (centres undefined), for which the EC50 is 0.06 µg/mL (≈ 0.224 µM).

`O=C1C(=O)c2ccccc2C(O)=C1CC1CCCCC1`: the EC50 is 0.03 µg/mL (≈ 0.111 µM).

In the case of `CCCCCCCCCCCCCCC1=C(O)C(=O)c2ccccc2C1=O`, the EC50 came to 0.006 µg/mL (≈ 0.0162 µM).

In the case of `CCCCCCCCCCCCC1=C(O)C(=O)c2ccccc2C1=O`, the EC50 is 0.05 µg/mL (≈ 0.146 µM).

On to `CC(=O)OC1=C(CC2CCCCC2)C(=O)c2ccccc2C1=O`, for which the EC50 turned out to be 1 µg/mL (≈ 3.2 µM).

Take `O=C1C(=O)c2ccccc2C(O)=C1C1CC1`: the EC50 was 10 µg/mL (≈ 46.7 µM).

For `O=C1C(=O)c2ccccc2C(O)=C1SC1CCCCC1`, the EC50 stood at 6.5 µg/mL (≈ 22.5 µM).

Consider `O=C1C(O)=C(C2C=CCCC2)C(=O)c2ccccc21` (centres undefined), for which the EC50 was determined as 1.5 µg/mL (≈ 5.9 µM).

Take `O=C1C(=O)c2ccccc2C(O)=C1CSC1CCCCC1`: the EC50 is over 10 µg/mL.

Turning to `O=C1C(=O)c2ccccc2C(O)=C1C1CCCCCCC1`, the EC50 is 0.007 µg/mL (≈ 0.0246 µM).

In the case of `CCCCCCCCCCCCCC1=C(O)C(=O)c2ccccc2C1=O`, the EC50 turned out to be 0.006 µg/mL (≈ 0.0168 µM).

As to `O=C1C(O)=C(CCCCCCCCCCC2=C(O)C(=O)c3ccccc3C2=O)C(=O)c2ccccc21`, the EC50 is 10 µg/mL (≈ 20.6 µM).

With `O=C1C(=O)c2ccccc2C(O)=C1c1ccccc1`, the EC50 was over 10 µg/mL.

For `O=C1C(=O)c2ccccc2C(O)=C1CCCC1CCCCC1`, the EC50 was 0.06 µg/mL (≈ 0.201 µM).

Regarding `CCCCCCCCCCCCCCCCC1=C(O)C(=O)c2ccccc2C1=O`, the EC50 is 0.01 µg/mL (≈ 0.0251 µM).

Consider `O=C1C(=O)c2ccccc2C(O)=C1CCCCCCCC1CCCCC1`, for which the EC50 was 0.05 µg/mL (≈ 0.141 µM).

Turning to `COc1ccc2c(c1)C(=O)C(C1CCCCCC1)=C(O)C2=O`, the EC50 is over 10 µg/mL.

Regarding `CCCCCCCCCCCCCCCC1=C(O)C(=O)c2ccccc2C1=O`, the EC50 was found to be 0.01 µg/mL (≈ 0.026 µM).

In the case of `O=C1C(=O)c2ccccc2C(O)=C1C1CCCCCCCCCCC1`, the EC50 came out at 0.09 µg/mL (≈ 0.264 µM).

Turning to `O=C1C(O)=C(CCCCCC2=C(O)C(=O)c3ccccc3C2=O)C(=O)c2ccccc21`, the EC50 is over 10 µg/mL.

`O=C1C(O)=C(NCC2CCCCC2)C(=O)c2ccccc21`: the EC50 is over 10 µg/mL.

In the case of `O=C1C(O)=C(C2CCC(C3CCCCC3)CC2)C(=O)c2ccccc21` (centres undefined), the EC50 is 0.006 µg/mL (≈ 0.0177 µM).

As for `O=C1C(O)=C(CCCCCCCCC2=C(O)C(=O)c3ccccc3C2=O)C(=O)c2ccccc21`, the EC50 was 1 µg/mL (≈ 2.18 µM).

Regarding `O=C1C(=O)c2ccccc2C(O)=C1C1CCCOC1` (centres undefined), the EC50 was found to be 6.8 µg/mL (≈ 26.3 µM).

Turning to `O=C1C(=O)c2ccccc2C(O)=C1C1CCC1`, the EC50 was found to be 10 µg/mL (≈ 43.8 µM).

Turning to `O=C1C(=O)c2ccccc2C(O)=C1C1CCCC1`, the EC50 was 3.7 µg/mL (≈ 15.3 µM).

Consider `O=C1C(=O)c2ccccc2C(O)=C1CCCCCC1CCCCC1`, for which the EC50 stood at 0.03 µg/mL (≈ 0.0919 µM).

Turning to `O=C1C(=O)c2ccccc2C(O)=C1C1CCCCCC1`, the EC50 worked out at 0.01 µg/mL (≈ 0.037 µM).

Take `CCCCCCCCCC1=C(O)C(=O)c2ccccc2C1=O`: the EC50 amounted to 0.13 µg/mL (≈ 0.433 µM).

Turning to `O=C1C(O)=C(CCCCCCC2=C(O)C(=O)c3ccccc3C2=O)C(=O)c2ccccc21`, the EC50 was over 10 µg/mL.

Take `CCCCCC1=C(O)C(=O)c2ccccc2C1=O`: the EC50 worked out at 1 µg/mL (≈ 4.09 µM).

As for `O=C1C(O)=C(CCCCCCCCC2CCCCC2)C(=O)c2ccccc21` [MENOCTONE], the EC50 amounted to 0.06 µg/mL (≈ 0.163 µM).

On to `O=C1C(O)=C(C2CCCCC2)C(=O)c2ccccc21` [PARVAQUONE], for which the EC50 was determined as 0.006 µg/mL (≈ 0.0234 µM).
